According to article PMC9924264 (Journal of Medicinal Chemistry, 2023):

Key:
[1] = Metabolic stability in mouse liver microsomes; type: in vitro ADME; settings: compared with analogue (CDD-1115 for CDD-1281, CDD-1431 for CDD-1653)
[2] = Metabolic stability in human liver microsomes; type: in vitro ADME; settings: compared with analogue (CDD-1115 for CDD-1281, CDD-1431 for CDD-1653)
How it was run: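 Human liver microsomes (0.5 mg protein/mL) incubated at 37 °C with test compound (2.0 μM) and NADPH cofactor (1.0 mM). Samples taken at 0, 30 and 60 min, in duplicate. […] Half-life was compared with that of the paired structural analogue.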

[3] = target: T1, BMPR2 (Homo sapiens, UniProt Q13873); test: ThermoFisher SelectScreen LanthaScreen assay; type: binding; settings: than CDD-1115
T1 sequence (Q13873 27-1038): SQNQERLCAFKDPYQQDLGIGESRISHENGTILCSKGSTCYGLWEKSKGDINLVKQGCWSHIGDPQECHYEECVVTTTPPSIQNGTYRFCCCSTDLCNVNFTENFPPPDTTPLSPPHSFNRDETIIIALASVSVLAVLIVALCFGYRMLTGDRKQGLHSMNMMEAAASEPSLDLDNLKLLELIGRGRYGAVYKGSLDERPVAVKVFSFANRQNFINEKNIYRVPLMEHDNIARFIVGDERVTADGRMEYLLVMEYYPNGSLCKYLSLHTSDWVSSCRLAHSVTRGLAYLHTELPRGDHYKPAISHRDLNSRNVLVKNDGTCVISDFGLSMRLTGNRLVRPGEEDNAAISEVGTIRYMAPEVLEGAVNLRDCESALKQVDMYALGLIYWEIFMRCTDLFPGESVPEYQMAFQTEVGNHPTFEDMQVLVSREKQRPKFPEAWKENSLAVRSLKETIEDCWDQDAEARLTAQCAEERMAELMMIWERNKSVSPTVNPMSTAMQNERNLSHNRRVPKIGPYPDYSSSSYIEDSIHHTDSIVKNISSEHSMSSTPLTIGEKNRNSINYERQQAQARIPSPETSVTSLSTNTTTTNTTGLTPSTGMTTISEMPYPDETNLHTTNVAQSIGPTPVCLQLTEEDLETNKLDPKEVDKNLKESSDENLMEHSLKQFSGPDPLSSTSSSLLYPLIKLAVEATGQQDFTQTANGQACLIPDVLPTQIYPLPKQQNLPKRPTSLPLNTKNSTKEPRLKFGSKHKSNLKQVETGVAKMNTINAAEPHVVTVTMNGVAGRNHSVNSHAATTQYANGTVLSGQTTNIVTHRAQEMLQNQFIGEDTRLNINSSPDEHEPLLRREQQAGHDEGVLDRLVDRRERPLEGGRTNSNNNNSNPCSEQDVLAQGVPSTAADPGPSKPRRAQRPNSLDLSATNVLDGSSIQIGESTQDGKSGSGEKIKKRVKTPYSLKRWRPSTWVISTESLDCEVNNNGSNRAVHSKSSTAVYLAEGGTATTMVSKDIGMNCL

[4] = target: BMPR1A (ALK3) (Homo sapiens, UniProt P36894); test: ThermoFisher SelectScreen LanthaScreen assay; type: binding; settings: ALK3 vs BMPR2
[5] = target: T2, TGFBR1 (ALK5) (Homo sapiens, UniProt P36897); test: ThermoFisher SelectScreen LanthaScreen assay; type: binding; settings: ALK5 vs BMPR2
T2 sequence (P36897 34-503): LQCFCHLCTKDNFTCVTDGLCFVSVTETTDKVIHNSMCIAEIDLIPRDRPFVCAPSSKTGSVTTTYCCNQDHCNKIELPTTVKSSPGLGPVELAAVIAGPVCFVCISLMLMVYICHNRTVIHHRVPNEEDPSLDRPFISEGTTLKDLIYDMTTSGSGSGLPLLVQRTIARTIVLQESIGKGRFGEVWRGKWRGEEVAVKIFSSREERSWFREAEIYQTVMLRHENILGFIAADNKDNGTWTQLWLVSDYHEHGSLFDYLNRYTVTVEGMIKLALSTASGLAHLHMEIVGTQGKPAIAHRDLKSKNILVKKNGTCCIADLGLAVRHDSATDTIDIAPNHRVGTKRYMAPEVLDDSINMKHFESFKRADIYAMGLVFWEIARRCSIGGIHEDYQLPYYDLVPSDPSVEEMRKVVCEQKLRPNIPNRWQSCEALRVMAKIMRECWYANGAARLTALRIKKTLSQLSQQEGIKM

[6] = target: BMPR1B (ALK6) (Homo sapiens, UniProt O00238); test: ThermoFisher SelectScreen LanthaScreen assay; type: binding; settings: ALK6 vs BMPR2
[7] = system: pSMAD1/5 in human umbilical vein endothelial cells (HUVECs); test: pSMAD1/5 Western blot, BMP9-stimulated HUVECs; type: cell-based; settings: 25 μM, 30 min pretreatment, 0.5 ng/mL BMP9 15 min
How it was run: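 HUVECs, about 3 × 10^5 per well, starved overnight in Kaighn's F-12 with 0.5% FBS and 30 μg/mL endothelial cell growth supplement. Pretreated with inhibitors for 30 min, then given 0.5 ng/mL BMP9 for 15 min. Lysed with protease and phosphatase inhibitors. SDS-PAGE immunoblot for pSMAD1/5, SMAD1, SMAD5 and GAPDH, with densitometry. n = 3 biological replicates; one-way ANOVA with Tukey post hoc test.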

Chain of BMPR1B (ALK6) (O00238 14-502): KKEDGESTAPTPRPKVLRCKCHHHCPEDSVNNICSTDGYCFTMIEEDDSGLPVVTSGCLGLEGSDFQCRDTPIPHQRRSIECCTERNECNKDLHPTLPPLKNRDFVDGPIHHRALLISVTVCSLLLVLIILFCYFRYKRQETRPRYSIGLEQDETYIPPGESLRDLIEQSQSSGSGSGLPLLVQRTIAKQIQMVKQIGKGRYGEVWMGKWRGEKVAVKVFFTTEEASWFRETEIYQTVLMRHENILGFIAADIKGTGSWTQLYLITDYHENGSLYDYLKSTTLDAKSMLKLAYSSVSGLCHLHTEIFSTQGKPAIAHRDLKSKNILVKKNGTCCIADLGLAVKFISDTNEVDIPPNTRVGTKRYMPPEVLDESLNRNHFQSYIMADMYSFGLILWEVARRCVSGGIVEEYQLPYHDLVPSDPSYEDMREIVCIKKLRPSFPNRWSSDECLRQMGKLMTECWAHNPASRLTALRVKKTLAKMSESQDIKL
Chain of BMPR1A (ALK3) (P36894 24-532): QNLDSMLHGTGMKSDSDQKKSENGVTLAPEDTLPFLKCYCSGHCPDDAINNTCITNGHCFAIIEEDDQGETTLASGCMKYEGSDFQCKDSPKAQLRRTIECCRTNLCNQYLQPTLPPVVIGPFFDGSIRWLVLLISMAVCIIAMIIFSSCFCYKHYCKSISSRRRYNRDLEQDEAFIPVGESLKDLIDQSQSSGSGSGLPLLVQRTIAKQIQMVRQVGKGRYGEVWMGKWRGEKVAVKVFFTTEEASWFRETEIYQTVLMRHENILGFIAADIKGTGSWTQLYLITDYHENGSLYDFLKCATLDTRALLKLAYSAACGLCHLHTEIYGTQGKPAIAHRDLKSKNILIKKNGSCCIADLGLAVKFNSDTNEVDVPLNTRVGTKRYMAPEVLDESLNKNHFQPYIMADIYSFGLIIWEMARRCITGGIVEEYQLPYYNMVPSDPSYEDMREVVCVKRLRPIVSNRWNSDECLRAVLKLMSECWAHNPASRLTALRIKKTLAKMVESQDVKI

fold increase of half-life in MLM [1]: 3.5 fold
fold increase of half-life in HLM [2]: 11.0 fold
fold higher potency (IC50) [3]: 1.5 fold
selectivity [4]: >830×
selectivity [5]: >830×
selectivity [6]: >830×
SMILES: NC(=O)c1cccc(CNC(=O)c2ccc3nc(-c4ccc5cnccc5c4)n(C4CCCC4)c3c2)c1 [CDD-1281, N-(3-Carbamoylbenzyl)-1-cyclopentyl-2-(isoquinolin-6-yl)-1H-benzo[d]imidazole-6-carboxamide]
phosphorylation of SMAD1/5 (pSMAD1/5) [7]: significantly decreased
